Assay outcomes from PubChem BioAssay.
CHRM5 PAM: positive allosteric modulators of human muscarinic M5 receptor. P08912. CHO-K1 hM5, Fluo-8 calcium, ACh EC20 PAM; 0% = ACh EC20, 100% = ACh EC100. activation, % at 3 µM. 0.3% of 360,000 active;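 active means activation above the run cutoff, the mean activation of all test compounds plus 3 SD, cut at about 18% in these data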
Target sequence (P08912 whole entry, looked up): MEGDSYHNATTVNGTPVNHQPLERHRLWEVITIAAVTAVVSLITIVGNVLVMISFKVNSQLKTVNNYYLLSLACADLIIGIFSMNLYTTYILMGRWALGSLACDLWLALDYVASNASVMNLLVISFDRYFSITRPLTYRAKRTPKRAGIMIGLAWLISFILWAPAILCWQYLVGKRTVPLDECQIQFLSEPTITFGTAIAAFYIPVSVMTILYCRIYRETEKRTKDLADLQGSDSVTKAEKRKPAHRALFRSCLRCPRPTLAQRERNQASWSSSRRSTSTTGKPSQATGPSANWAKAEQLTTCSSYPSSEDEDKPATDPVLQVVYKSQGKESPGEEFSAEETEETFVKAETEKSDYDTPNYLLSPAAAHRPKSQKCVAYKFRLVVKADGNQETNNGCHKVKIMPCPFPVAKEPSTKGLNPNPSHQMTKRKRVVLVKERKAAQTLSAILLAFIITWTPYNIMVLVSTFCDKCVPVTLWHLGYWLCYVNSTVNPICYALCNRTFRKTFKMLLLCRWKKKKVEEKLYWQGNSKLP
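system = human M5 receptor in CHO-K1 cells | compound = one concentration, 3 µM final (nominal) | schedule = Post-acetylcholine fluorescence recording 140 s | signal = Fluo-8 calcium dye fluorescence, kinetic read | benchmarks = low control EC20 acetylcholine (0%), high control EC100 acetylcholine (100%) | repeats = singlicate, one well per test compound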
CHRM5 agonist: agonists of human muscarinic M5 receptor (CHRM5); CHO-K1 hM5 cells, Fluo-8 calcium fluorescence; 0% DMSO wells, 100% maximal acetylcholine response; activation, % at 3 µM; AID 624037; 0.19% of 360,000 active;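 active means activation above the run's mean over test compounds plus 3 SD, cut at about 23% in these data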;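 further: signal is peak over basal fluorescence ratio across the kinetic read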
M4 antag: CHRM4 antagonism in calcium assay. 0.73% of 360,000 active. P08173. inhibition, % at 3 µM. CHO-hM4 cells, ACh EC80, Fluo-8 calcium fluorescence;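 active means inhibition above its plate's cutoff, the mean inhibition of sample wells plus 3 SD, cut at about 27% in these data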
M5 antag: blocks acetylcholine activation of human M5 receptor; inhibition, % at 3 µM; 0.59% of 360,000 active; CHO-hM5 cells, Fluo-8 calcium fluorescence, ACh EC80; P08912;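 active means inhibition above a per-plate cutoff, the mean of that plate's test compounds plus 3 SD, cut at about 27% in these data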
CHRM4 agonist: CHRM4 agonism in calcium assay; P08173; AID 624127; 0.14% of 360,000 active; activation, % at 3 µM; CHO-K1 hM4/Gqi5, Fluo-8 calcium fluorescence; vehicle 0%, full acetylcholine response 100%;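 active means activation above the run mean over all test wells plus 3 SD, cut at about 32% in these data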;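 further: peak over basal fluorescence ratio per well then scaled between controls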
M4 PAM: CHRM4 positive allosteric modulation | CHO-K1 hM4/Gqi5, Fluo-8 calcium fluorescence, ACh EC20; 0% = ACh EC20, 100% = maximal ACh | activation, % at 3 µM | P08173 | AID 624126 | 0.4% of 360,000 active;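 active means activation above its plate's cutoff, the mean activation of sample wells plus 3 SD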
Hits are given with their value; – = inactive; ! = not active in a repeat. A selection: hits, their analogues and other compounds. The true share with any hit is near 1.8%.

SMILES	CHRM5 PAM	CHRM5 agonist	M4 antag	M5 antag	CHRM4 agonist	M4 PAM
O=C(Cc1ccc(NC(=O)C2CCN(C(=O)C3CC3)CC2)cc1)Nc1cccc(C(=O)N2CCCC2)c1	–	–	–	–	–	–
CSc1nnc(NC(=O)c2ccc(S(=O)(=O)N3CCOCC3)cc2)s1	–	–	–	–	–	–
CC(C)N(C(=O)N1CCN(c2ccnc3cc(Cl)ccc23)CC1)C(C)C	–	–	–	–	–	–
CCOC(=O)c1c(NC(=S)N2CCN(C)CC2)sc2c1CCN(C(=O)OCC)C2	–	–	–	–	–	12
CCN1C(=NCCc2cccs2)N[C@@H](c2cccs2)C(C(=O)OC)=C1C	–	–	–	–	–	–
COc1ccc(OC)c(C(=O)N2CCC(n3nccc3NC(=O)CC(C)C)CC2)c1	–	–	–	–	–	–
Cc1c(C)c2ccc(OC(C)C(=O)NC3CCN(Cc4ccccc4)CC3)cc2oc1=O (stereo unspecified)	–	–	–	–	–	–
CCOC(=O)C1=C(C)OC(N)=C(C#N)C1c1cccc(C)c1 (stereo unspecified)	–	–	–	–	–	–
COc1ccccc1NC(=O)CSc1nnc(COc2ccc(Cl)cc2)o1	–	–	–	–	–	–
COc1ccc(-c2cc(C(=O)N3CCN(c4ccccn4)CC3)c3ccccc3n2)cc1	–	–	27	–	–	–
CCn1c(SCC(=O)N/N=C(/C)c2ccncc2)nc2ccccc21	–	–	–	–	–	–
Cc1ccccc1C(=O)OC1CCN(C)CC1	–	–	–	–	–	–
Nc1nc2ccc(Cl)cc2cc1C(=O)NCCc1ccc(Cl)cc1Cl	–	–	–	–	–	–
CC(C)c1ccc(CN2CCC(C)(Oc3ccc(Cl)cc3)C2)cc1 (stereo unspecified)	–	–	–	–	–	–
COc1ccc(/C=C/CN2CCC(Oc3ccc(C(=O)N4CCCCC4)cc3)CC2)cc1	–	–	31	35	–	–
CCCNC(=O)C1(C)CCCN(Cc2csc3ccccc23)C1 (stereo unspecified)	–	–	–	–	–	–
C=CCn1c(=O)c(C(=O)Nc2ccccc2C)c(O)c2ccccc21	27	–	–	–	–	–
COc1ccc2nc3ccccc3nc2c1NC(=O)c1ccccc1Cl	–	–	–	27.9	–	–
Cc1cc(N2C(=O)C(O)=C(C(=O)c3cccs3)C2c2ccccc2)no1 (stereo unspecified)	–	–	–	–	–	–
O=C(C(=O)N(Cc1ccccc1)Cc1ccccc1)c1c(-c2ccccc2)[nH]c2ccccc12	–	–	31.1	–	–	–
CC(C)(C)c1ccc(OCC(O)CN2CCOCC2)cc1 (stereo unspecified)	–	–	–	–	–	–
CC(C)(C)n1nc2c(c1NC(=O)c1ccc(S(=O)(=O)N3CCCCC3)cc1)CS(=O)C2 (stereo unspecified)	31.5	–	–	–	–	–
c1ccc2oc(SCc3cn4ccsc4n3)nc2c1	–	–	38	–	–	–
COC(=O)C1C2C=CC3(CN(Cc4cccs4)C(=O)C13)O2 (stereo unspecified)	21	–	–	–	–	–
CC(C)Cn1c(=O)c(C(=O)Nc2ccncc2)c(O)c2ccccc21	–	–	98	100	–	–
SMILES	CHRM5 PAM	CHRM5 agonist	M4 antag	M5 antag	CHRM4 agonist	M4 PAM
Cc1ccc(S(=O)(=O)Nc2ccc(C(=O)N3CCN(c4ccccc4O)CC3)cc2)cc1[N+](=O)[O-]	–	–	–	–	–	–
CCc1ccccc1NC(=S)N(Cc1cccc(C)c1)c1cccnc1	–	–	–	–	–	–
Cc1ccc(-n2ncc(C#N)c2/N=C/N2CCOCC2)cc1	–	–	–	–	–	22
CSc1ccccc1NC(=O)CCc1ccccc1	–	–	–	–	–	22
CSc1ncccc1C(=O)NCCc1ccccc1F	–	–	–	–	–	–
CC(OC(=O)[C@@H](NC(=O)OCc1ccccc1)C(C)C)C(=O)Nc1ccc(N2CCOCC2)cc1 (stereo partly specified)	–	–	–	–	–	–
Cc1ccc(S(=O)(=O)NC(=O)C2(C)CCN2C(=O)Cc2cc(F)ccc2F)nc1 (stereo unspecified)	–	–	–	–	–	–
CC1CCCCC1NC1=NCCS1 (stereo unspecified)	–	–	–	–	–	–
CN1CCN(C2=Nc3ccccc3Oc3ccc(Cl)cc32)CC1	–	–	37	72	–	–
CCCS(=O)(=O)N1CCN(C(=O)c2ccco2)CC1	19	–	–	–	–	20
c1ccc(CNc2ncnc3sccc23)cc1	–	–	–	39.8	–	–
COC(=O)[C@@]1(Sc2ccc(C)cc2)CC(=O)N(c2ccccc2)[C@@H]1c1ccccc1	–	–	40	30	–	–
CCOc1ccccc1NC(=O)C1CC(=O)n2ncnc2N1 (stereo unspecified)	–	–	28.2	–	–	–
O=c1oc2cc(O)ccc2cc1-c1nc2ccccc2o1	–	26.9	–	–	40.7	–
OCCNC(=S)c1ccccc1	–	–	–	–	–	–
CCCNC(=O)Cn1c(=O)/c(=C/c2ccc(-c3ccc([N+](=O)[O-])cc3)o2)s/c1=C\C(=O)C(C)(C)C	–	123	–	53	35	–
CCn1c(SCC(=O)N/N=C/c2ccccc2OCC(=O)O)nnc1-c1ccc(C)cc1	26	–	–	37	–	–
C=CC[C@@H](CC(=O)N[C@@H](CO)Cc1ccccc1)C(=O)N[C@@H](C)COC(=O)[C@@H](CC=C)Cc1ccc(F)cc1	–	–	–	–	–	–
Cc1onc(-c2c(F)cccc2Cl)c1C(=O)Nc1cc(S(=O)(=O)N2CCCCC2)ccc1O	–	–	27	–	–	–
CCN(c1ccccc1)S(=O)(=O)c1ccc(C(=O)NC2CCN(Cc3ccccc3)CC2)cc1	–	–	46	–	–	–
CCN(CC)c1ccc(C2C(C(=O)OC)=C(C)NC(C)=C2C(=O)OC)cc1	–	–	–	–	–	–
O=C(Cc1ccc(Cl)cc1)Nc1ccc(Cl)cn1	21	–	–	–	–	–
